Screening data deposited in PubChem BioAssay by several laboratories.
An excerpt weighted towards active compounds, which were near 2.4% of everything screened.
STAT3 act = activators of IL-6 induced STAT3 signaling. U3A cells, IL-6 STAT3-luciferase reporter, luminescence; 100% = signal with IL-6 EC80 alone. activation (% of control), % at 5.6 µM. 190,000 compounds, 0.91% hits. AID 871;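 active means activation above the screen-wide mean of compound activation plus 3 SD, cut at about 130% in these data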;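 further: 0% = background luminescence of wells with medium and substrate only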
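Assay system – human STAT1-deficient U3A cells with stable STAT3-luciferase reporter · Also added – IL-6 (33 ng/mL) · Schedule – compound 1 h, then IL-6 6 h at 37 °C · Technique – reporter luminescence signal · Evaluation – % activation versus median of IL-6-stimulated wells · Benchmarks – IL-6-only wells as 100% reference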
MT stabilizer = microtubule stabilization, imaging screen; HeLa tubulin immunostaining HCS, 24 h; share of cells brighter than vehicle mean+2SD; % tubulin-high responders, % at 10 µM; 200,000 compounds, 0.83% hits; AID 2205;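 active means plate Z-score above 3 for both tubulin-high and condensed-nucleus cell shares, with cell loss under 80%, at 10 µM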;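 further: anti alpha tubulin signal scored within the nucleus-defined area of each cell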
STAT3 inh = STAT3 signaling inhibition; AID 862; U3A cells, IL-6 STAT3-luciferase reporter, luminescence; host cell line lacks STAT1; 190,000 compounds, 0.89% hits; inhibition, % at 5.5 µM;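 active means inhibition above the mean inhibition across all screened compounds plus 3 SD, cut at about 44% in these data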;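 further: 0% = DMSO only wells and 100% = 100 µM nifuroxazide control wells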
STAT1 blocker = reduces IFN-gamma driven STAT1 reporter signal. NIH 3T3 STAT1-luciferase reporter, luminescence. inhibition, % at 5.5 µM. 200,000 compounds, 0.35% hits;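 active means inhibition above a set limit, the mean inhibition across all tested compounds plus 3 SD, cut at about 34% in these data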;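 further: 0% = IFN-gamma with DMSO and 100% = IFN-gamma with 300 µM nifuroxazide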
b-catenin transl = alters nuclear translocation of beta-catenin in HeLa cells | immunofluorescence imaging | 190,000 compounds, 0.3% hits | AID 1665 | nuclear translocation activity, % at 5 µM;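 active means nuclear translocation activity above 50% at 5 µM, with a well cell count of 50 or more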;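 further: per-cell ratio of nuclear to cytoplasmic median beta-catenin stain intensity; plate controls were DMSO negative control for no effect and GSK-3 inhibitor IX positive control for full effect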
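Test system: human HeLa cells, native beta-catenin. Compound dosing: 5 µM primary single dose, 0.1% DMSO, 0.02–20 µM confirmation series. Incubation: compound exposure 24 h at 37°C. Detection: beta-catenin immunostaining with DAPI counterstain, 20x imaging, 6 fields/well. Read-out basis: Nuclear/cytoplasmic beta-catenin signal ratio, % activation.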
* marks the source's active call; other numbers are inactive results; x = no result given.

SMILES | STAT3 act | MT stabilizer | STAT3 inh | STAT1 blocker | b-catenin transl
CC(C)NC(=O)c1ccc(-n2nc(C(F)(F)F)c3c2CCCC3)cc1 | 88.3 | 1.1 | 16.2 | 4.9 | -4.1
Cc1ccc(C(=O)c2ccc(C)cc2)cc1 | 98.7 | 4.1 | 8.2 | -16.3 | -1.0
Cn1cccc1/C=C1\CCc2ccccc2C1=O | 27.5 | 3.0 | 89.2* | 57.6* | x
CN(C)c1ccccc1C(=O)c1ccccc1N(C)C | 109.2 | 54.9* | -0.4 | -35.1 | 17.1
CCC(C)N(CC(=O)Nc1cccc(C)c1C)C(=O)CCl (stereo unspecified) | 42.1 | 18.5 | 70.1* | 38.2* | 7.0
COc1ccc(C(=O)Nc2ccc(C)cn2)c(OC)c1 | 13.1 | 1.4 | 105.2* | 82.0* | x
Cc1ccc(CSc2nc3ccncc3[nH]2)cc1 | 20.8 | 2.7 | 100.0* | 71.5* | x
CCN(CC1COc2ccccc2O1)C(=S)NC1CC2CCC1C2 (stereo unspecified) | 102.6 | 3.0 | 3.2 | 3.0 | -4.4
CCOc1ccc(NC(=O)Nc2ccc3nsnc3c2)cc1 | 90.3 | 4.3 | 13.5 | -29.4 | -0.3
COc1ccc(OC)c(Nc2cc(C)nc3nc(C)nn23)c1 | 101.6 | 16.0* | -1.8 | 7.0 | 7.7
Brc1ccccc1-c1nnc(CSc2nnc3sc4ccccc4n23)o1 | 105.9 | 5.0 | -0.3 | -7.5 | -1.3
O=C(/C=C/c1cccs1)Nc1nncs1 | x | x | x | x | 1.3
O=C1C(Nc2ccc(O)cc2)=C/C(=N/S(=O)(=O)c2cccs2)c2ccccc21 | 26.4 | 4.7 | 86.3* | 89.9* | 0.4
COC(=O)NC1(C(=O)O)CCCC1 | x | x | x | x | -0.4
CCN(CC)CCn1c2ccccc2c2cnc(N)c(C#N)c21 | 168.7* | 2.9 | -73.5 | -83.1 | -2.4
Cc1ccc(CN=C(N)Nc2nc(C)cc(C)n2)cc1 | 102.1 | 12.1* | -0.1 | 8.8 | 41.7
N#CC1=C(N)NC(SCc2ccccc2)=C(C#N)C12CCCCC2 | 104.6 | 29.7* | -2.7 | 4.7 | 57.9*
COc1ccccc1NC(=O)N(Cc1ccco1)Cc1cc2ccc(C)c(C)c2[nH]c1=O | 113.0 | 57.1 | -5.9 | -1.0 | 121.8*
Cc1ccc(OCCCC(=O)NCc2ccco2)c(C)c1 | 107.3 | 4.4 | -1.7 | -4.4 | 11.0
CCCCNC(=S)Nc1cc([N+](=O)[O-])ccc1C | 89.8 | 2.2 | 10.4 | 12.0 | -0.4
CC(=O)N1CCN(c2ncnc3sc(-c4ccccc4)cc23)CC1 | 117.2 | 1.9 | -19.0 | 3.9 | -1.5
O=C(/C(=C/c1ccc(Cl)cc1)c1nc2ccccc2[nH]1)c1cccs1 | 96.5 | 27.5* | 2.7 | 14.9 | 6.7
CN(C)c1ccc(C(=O)Nc2nc3c(s2)CCCC3)cc1 | 71.1 | 4.5 | 39.7 | -21.5 | -0.3
COCCN(CCOC)S(=O)(=O)c1ccc(C(=O)Nc2ccc([N+](=O)[O-])cc2OC)cc1 | 101.7 | 10.2 | 1.7 | -7.0 | 0.6
Nc1c(C(=O)Nc2ccc(S(=O)(=O)N3CCCC3)cc2)sc2nc3cc4c(cc3cc12)CCC4 | 94.3 | 27.8* | 9.3 | -20.8 | 2.4
SMILES | STAT3 act | MT stabilizer | STAT3 inh | STAT1 blocker | b-catenin transl
Cc1cc(C)cc(OCC(=O)Nc2cccc(C(=O)O)c2)c1 | 101.5 | 2.7 | -4.9 | -8.5 | x
COc1ccc(C2C(C#N)=C(C)NC3=C2C(=O)c2ccccc23)cc1 (stereo unspecified) | 86.8 | 11.3 | 21.3 | 5.1 | 1.5
Cc1c(C(=O)Nc2ccc3c4c(cccc24)CC3)cccc1[N+](=O)[O-] | 90.9 | 21.8* | 13.9 | -8.7 | -2.4
O=C(NCc1ccco1)C1CC(c2cc(C(F)(F)F)cc(C(F)(F)F)c2)=NO1 (stereo unspecified) | x | x | x | x | 92.2*
Clc1ccc(-c2csc(Nc3cccnc3)n2)cc1 | x | x | x | x | -0.3
O=C(c1ccc(CSc2nc3ccncc3[nH]2)cc1)N1CCCCCC1 | x | x | x | x | 0.4
C/C(=N\NC(=O)CC1N=C(Cc2ccccc2)NNC1=O)c1ccc(C)cc1 (stereo unspecified) | 101.9 | 30.8* | 2.0 | -7.0 | -0.1
COc1cc(OC)cc(C(=O)Nc2c(C)nn(-c3ccccc3)c2C)c1 | 99.7 | 12.6* | 8.9 | -0.7 | 0.2
Clc1cc(Sc2ccc(Br)cc2)nnc1-c1ccccc1 | 138.5* | 3.1 | -47.5 | 1.9 | x
c1ccc(-c2nc(-c3cccnc3)n[nH]2)cc1 | 90.2 | 3.7 | 13.9 | -23.3 | -0.4
COc1ccc(NS(=O)(=O)c2cc(C)ccc2C)cc1 | 96.8 | 58.6* | 8.9 | -0.6 | 0.0
COc1ccccc1C(=O)NC(=Nc1nc2ccccc2o1)NC(=O)c1ccccc1OC | 135.6* | 2.1 | -41.1 | -1.1 | -0.8
Cc1ccc2[nH]c(=O)c(CN(Cc3ccco3)C(=O)c3cccs3)cc2c1 | 100.2 | 3.8 | 2.9 | 10.0 | x
Cc1ccc(NC(=O)c2cc3ccccc3o2)cc1S(=O)(=O)N(C)C | 93.3 | 2.0 | 8.3 | -46.8 | 1.4
O=C(Nc1nc(-c2cccc([N+](=O)[O-])c2)cs1)c1cccc([N+](=O)[O-])c1C(=O)O | 107.8 | 2.9 | -7.5 | -18.5 | 0.9
Cc1cnc(NC(=O)CC2CCCC2)s1 | 99.0 | 6.6 | 4.9 | -32.2 | 0.9
COc1ccccc1NC(=O)N(CCN1CCOCC1)Cc1cc2cc(C)cc(C)c2[nH]c1=O | 101.0 | 2.8 | 5.9 | 5.1 | -0.7
Cn1ncc(N=Cc2c(O)ccc3ccccc23)c1C(=O)Nc1cccc(Cl)c1 | 97.9 | 14.8* | 6.2 | -0.7 | 9.2
Fc1ccc(Nc2nc(-c3cccnc3)cs2)cc1 | 157.0* | 0.9 | -64.1 | -41.6 | 1.1
COc1ccccc1CNC(=O)C1CC(c2cccc([N+](=O)[O-])c2)=NO1 (stereo unspecified) | 101.0 | 48.5* | 3.6 | 5.5 | -0.5
COc1ccc(C(=O)/C(C#N)=N/Nc2ccc([N+](=O)[O-])cc2)cc1 | 54.3 | 12.2 | 58.6* | 36.7* | 20.3
N#Cc1nc(Cc2ccccc2)oc1NCc1ccccc1 | 108.7 | 1.7 | -6.2 | -6.5 | 0.9
COc1ccc(Nc2cc(C)nc3ccccc23)cc1 | 86.3 | 1.4 | 16.5 | 2.7 | -1.1
Cc1ccc(S(=O)(=O)Nc2ccc(O)c3ncccc23)cc1 | 100.8 | 10.3 | 1.5 | -1.3 | 58.5*
O=C(O)COc1ccccc1/C=N/NC(=O)CSc1nnc(SCc2ccccc2)s1 | x | x | x | x | 0.5
SMILES | STAT3 act | MT stabilizer | STAT3 inh | STAT1 blocker | b-catenin transl
Clc1ccc(CSc2nc3ccncc3[nH]2)cc1 | 37.3 | 4.4 | 81.4* | 52.0* | x
CCOC(=O)c1cc2sccc2n1CC(=O)C(C)(C)C | 98.3 | 1.1 | 4.4 | -1.1 | -1.9
CC(=O)c1cn(-c2ccc(Cl)cc2)c(=O)n(Cc2ccc(Br)cc2)c1=O | 103.3 | 9.9 | -2.6 | -7.3 | -2.1
C/C(=N\N(Cc1ccccc1)c1ccccc1)c1ccncc1 | 97.2 | 2.9 | 10.9 | 8.8 | 1.6
Cc1ccc(C=Nc2ccccc2C(N)=O)s1 | 96.1 | 22.0* | 0.4 | -11.8 | 27.0
CC(C)CC(=O)Nc1ccc2c(c1)oc1ccccc12 | 110.6 | 2.8 | -9.6 | -57.3 | 1.0
CCn1c(C)nc2cc(-c3nc4n(n3)Cc3ccccc3-4)ccc21 | 7.2 | 2.5 | 115.2* | 96.2* | -1.3
